This note sets out measurements from ChEMBL document CHEMBL1156926, “CoMFA analysis of tgDHFR and rlDHFR based on antifolates with 6-5 fused ring system using the all-orientation search (AOS) routine and a modified cross-validated r(2)-guided region selection (q(2)-GRS) routine and its initial application” (Bioorg Med Chem, 2010).

Each structure is given as a SMILES string. The source made the active and inactive calls. No cut-off for these calls is given here. Bounds are passed on as bounds.

Usually IC50 stands for the point on the concentration scale where inhibition reaches its midpoint. A low value points to greater potency. As a reminder, the inhibition is the change of the read-out against control, counted positive when it falls.

For assay [1], the target named is T1, Bifunctional dihydrofolate reductase-thymidylate synthase (Toxoplasma gondii, UniProt Q07422).
T1 sequence (Q07422 whole entry): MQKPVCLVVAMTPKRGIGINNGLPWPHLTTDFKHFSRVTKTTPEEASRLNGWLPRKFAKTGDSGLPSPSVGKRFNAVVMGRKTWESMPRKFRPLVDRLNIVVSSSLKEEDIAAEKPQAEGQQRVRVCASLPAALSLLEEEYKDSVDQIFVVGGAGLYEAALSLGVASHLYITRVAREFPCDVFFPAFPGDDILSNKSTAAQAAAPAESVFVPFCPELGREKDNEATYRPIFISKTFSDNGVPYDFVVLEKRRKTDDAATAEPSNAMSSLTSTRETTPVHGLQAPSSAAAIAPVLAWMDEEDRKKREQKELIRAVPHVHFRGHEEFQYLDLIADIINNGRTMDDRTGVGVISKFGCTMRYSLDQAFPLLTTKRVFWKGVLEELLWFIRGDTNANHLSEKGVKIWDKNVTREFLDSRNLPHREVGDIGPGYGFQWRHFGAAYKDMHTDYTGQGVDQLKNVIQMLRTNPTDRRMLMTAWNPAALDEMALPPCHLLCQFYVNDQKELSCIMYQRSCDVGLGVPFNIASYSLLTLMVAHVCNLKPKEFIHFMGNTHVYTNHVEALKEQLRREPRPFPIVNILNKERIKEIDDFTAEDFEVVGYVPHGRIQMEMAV
Briefly: Inhibition of Toxoplasma gondii DHFR by spectrophotometric assay.

In assay [2] the target is T2, Dihydrofolate reductase (Rattus norvegicus, UniProt Q920D2).
T2 sequence (Q920D2 whole entry): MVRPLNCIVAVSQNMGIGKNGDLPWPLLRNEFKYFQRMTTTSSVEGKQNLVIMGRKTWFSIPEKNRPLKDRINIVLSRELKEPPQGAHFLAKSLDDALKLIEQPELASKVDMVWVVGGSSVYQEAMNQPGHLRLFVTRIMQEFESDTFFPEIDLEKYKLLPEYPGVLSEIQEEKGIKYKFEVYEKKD
Kind of assay: Inhibition of rat liver DHFR by spectrophotometric assay.

Assay [3] deals with T1, Bifunctional dihydrofolate reductase-thymidylate synthase. Kind of assay: Inhibition of Toxoplasma gondii DHFR using dihydrofolic acid substrate and NADPH cofactor by spectrophotometric assay.
For assay [4], the target named is T2, Dihydrofolate reductase. Briefly: Inhibition of rat liver DHFR using dihydrofolic acid substrate and NADPH cofactor by spectrophotometric assay.
The target in assay [5] is T3, Dihydrofolate reductase (Rattus norvegicus) (UniProt Q920D2).
T3 sequence (whole entry): T2 sequence (Q920D2 whole entry)
Conditions: 24.6 uM.

Assay [6] has as its system Toxoplasma gondii. As to conditions: RH, 50 mg/kg.
In assay [7] the test system is Toxoplasma gondii. Conditions: RH, 50 mg/kg. The source holds these as a separate data set.
Assay [8] has as its system Toxoplasma gondii. Briefly: Antimicrobial activity against Toxoplasma gondii RH infected in BALB/c mouse assessed as reduction of parasite level at 50 mg/kg, ip relative to untreated control. Conditions: route intraperitoneal. The class given is functional. An outline of the steps:
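Female BALB/c mice (18-20 g) inoculated i.p. with 5 × 10³ cultured RH trophozoites. Treatment began 4 h after inoculation: 50 mg/kg/day i.p. (amount injected). Where folic acid was used, it was given in drinking water at 10 microgram/ml. Survival was recorded to day 5 and mice were harvested on day 6. Parasites in peritoneal exudate were counted per 1000x field (10 microliters spread over 1 cm²).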

Assay [9] has as its system Toxoplasma gondii. Kind of assay: Antimicrobial activity against Toxoplasma gondii RH infected in BALB/c mouse assessed as mouse survival at 50 mg/kg, ip after 5 days. As to conditions: route intraperitoneal. The class given is functional.

Consider `Nc1nc(N)c2c(CSc3cccc(Oc4ccccc4)c3)coc2n1`, for which the IC50 in [1] came to 19 µM; against Dihydrofolate reductase [2], 39 µM. As to `Cc1[nH]c2nc(N)nc(N)c2c1Sc1ccc(Cl)cc1Cl`, the IC50 in [1] was 28.2 µM; against Dihydrofolate reductase [2] it was 34.6 µM. Regarding `Cc1[nH]c2nc(N)nc(N)c2c1Sc1ccc(Cl)cc1`, 37.4 µM corresponded to half-maximal inhibition against Dihydrofolate reductase [2] (IC50). Consider `Cc1c(Sc2ccc3ccccc3c2)[nH]c2nc(N)nc(N)c12`, for which the IC50 was 1600 nM in [3] and 8.1 µM on Dihydrofolate reductase [4].

Consider `Nc1nc(N)c2c(CSc3ccccc3-c3ccccc3)coc2n1`, for which the IC50 in assay [1] came to 105 µM; at Dihydrofolate reductase [2] it was 49 µM.

`COc1cc(CCCc2c[nH]c3nc(N)nc(N)c23)cc(OC)c1OC`: at Dihydrofolate reductase [2], the IC50 is 4.8 µM. The molecule `Nc1nc(N)c2c(CNc3cccc4c3CCCC4)c[nH]c2n1` displayed an IC50 at Dihydrofolate reductase [2] of 59.3 µM.

In turn, `Nc1nc(N)c2c(CNc3cccc4cc5ccccc5cc34)coc2n1` had an IC50 against Dihydrofolate reductase [2] greater than 51 µM. On Dihydrofolate reductase [4], `COc1cc(Sc2[nH]c3nc(N)nc(N)c3c2C)cc(OC)c1OC` came in with an IC50 greater than 24.6 µM. In assay [5], this molecule had an inhibition of 12%. Take `Nc1nc(N)c2c(CNc3ccc4c(c3)C(O)c3ccccc3-4)coc2n1` (stereo unspecified): the figures for the 50% inhibitory concentration (IC50) (in [1]; on Dihydrofolate reductase [2]) were 63 µM and greater than 13 µM, respectively. As to `CCn1c2ccccc2c2cc(NCc3coc4nc(N)nc(N)c34)ccc21`, the IC50 came to 4.5 µM in assay [1] and 12.6 µM against Dihydrofolate reductase [2].

Regarding `COc1ccc(OC)c(Sc2c(C)[nH]c3nc(N)nc(N)c23)c1`, the figures for the IC50 (in assay [1]; at Dihydrofolate reductase [2]) were 87 µM and greater than 46 µM, respectively. As for `Nc1nc(N)c2c(CCCc3ccc4c(c3)CCCC4)c[nH]c2n1`, on Dihydrofolate reductase [2], the midpoint of inhibition, the IC50, lay at 1.09 µM.

For `Nc1nc(N)c2c(CSc3ccc4c(c3)CCCC4)c[nH]c2n1`, the IC50 in assay [1] came out at 9.2 µM; against Dihydrofolate reductase [2] it was 82.9 µM. Take `Nc1nc(N)c2c(CSc3cccc4c3CCCC4)c[nH]c2n1`: the IC50 in assay [1] was 0.81 µM; at Dihydrofolate reductase [2], 3 µM. On to `Nc1nc(N)c2c(CCCc3ccc(OCc4ccccc4)cc3)c[nH]c2n1`, for which the values for the IC50 (in [1]; against Dihydrofolate reductase [2]) were 1.6 µM and 0.66 µM, respectively. Take `CCn1c2ccccc2c2cc(N(C)Cc3coc4nc(N)nc(N)c34)ccc21`: the results for the IC50 (in assay [1]; at Dihydrofolate reductase [2]) were 22.6 µM and 24.7 µM, respectively. Regarding `Cc1cccc(C)c1Sc1[nH]c2nc(N)nc(N)c2c1C` [listing 1 of 2 here], the inhibition entry in the assay on Toxoplasma gondii [6] and in the assay on Toxoplasma gondii [7] was “Active” each time.

As for `Cc1[nH]c2nc(N)nc(N)c2c1Sc1ccccc1`, the IC50 in assay [1] was 81 µM; on Dihydrofolate reductase [2], greater than 33 µM.

Take `Cc1cccc(C)c1Sc1[nH]c2nc(N)nc(N)c2c1C` [listing 2 of 2 here]: the IC50 against Dihydrofolate reductase [4] is 0.388 µM. Also, in the assay on Toxoplasma gondii [8], the “fold change (FC)” value is reported as greater than 2. For the same molecule, in the assay on Toxoplasma gondii [9] (Toxoplasma gondii, RH, ip, 120 h), the survival at 50 mg/kg stood at 100%. `Nc1nc(N)c2c(CCCc3cc(Cl)ccc3Cl)c[nH]c2n1`: at Dihydrofolate reductase [2], it took 4.8 µM to reach half-maximal inhibition (IC50). For the molecule `Cc1[nH]c2nc(N)nc(N)c2c1Sc1cccc2c1CCCC2`, at Dihydrofolate reductase [2], the IC50 stood at 40 µM. Same read-out and setting: the same measure for `Nc1nc(N)c2c(CNc3ccc4c(c3)Cc3ccccc3-4)coc2n1`: greater than 10 µM. Still for that read-out and setting: the same measure for `COc1ccc(OC)c(CCCc2c[nH]c3nc(N)nc(N)c23)c1`: 11.8 µM. Consider `Cc1cccc(C)c1Sc1[nH]c2nc(N)nc(N)c2c1C.Cl`, for which, in the assay with Toxoplasma gondii [9], the Survival is 100%. Consider `Nc1nc(N)c2c(CCCc3ccccc3)c[nH]c2n1`, for which the values for the IC50 (in [1]; on Dihydrofolate reductase [2]) were 2.7 µM and 8.6 µM, respectively.

For `Nc1nc(N)c2c(CSc3cccc(-c4ccccc4)c3)coc2n1`, the IC50 turned out to be 23 µM in assay [1] and 31 µM on Dihydrofolate reductase [2]. Molecule `Cc1[nH]c2nc(N)nc(N)c2c1Sc1cccc(Cl)c1` showed an IC50 at Dihydrofolate reductase [2] of 64 µM. Turning to `COc1ccc(-c2nc3nc(N)nc(N)c3[nH]2)c([N+](=O)[O-])c1OC`, the IC50 on Dihydrofolate reductase [2] was greater than 25 µM. Regarding `Nc1nc(N)c2c(CSc3ccc(-c4ccccc4)cc3)coc2n1`, the IC50 turned out to be 79 µM in [1] and 351 µM against Dihydrofolate reductase [2].

`COc1ccc(OC)c(NCc2nc3c(N)nc(N)nc3[nH]2)c1` displayed an IC50 against Dihydrofolate reductase [2] greater than 29 µM. As for `Nc1nc(N)c2c(CSc3ccccc3Oc3ccccc3)coc2n1`, the figures for the IC50 (in assay [1]; against Dihydrofolate reductase [2]) were 38 µM and 18 µM, respectively. Consider `Cc1cc(C)cc(Sc2[nH]c3nc(N)nc(N)c3c2C)c1`, for which the 50% inhibitory concentration (IC50) against Dihydrofolate reductase [4] was found to be 7.6 µM. In turn, `Nc1nc(N)c2c(CSc3ccc(Oc4ccccc4)cc3)coc2n1` displayed an IC50 against Dihydrofolate reductase [2] of 65 µM.

`Cc1c(Sc2cc(Cl)c(Cl)cc2Cl)[nH]c2nc(N)nc(N)c12`: the IC50 in assay [3] was found to be 212 nM; against Dihydrofolate reductase [4] it was 3 µM.
